The text below walks through data of ChEMBL document CHEMBL1140523, “Benzazepinone Nav1.7 blockers: potential treatments for neuropathic pain” (Bioorg Med Chem Lett, 2007).

Usually Inhibition stands for the relative decrease from the control value, in per cent. The low end stands for little suppression, the high end for strong suppression. As usually defined, the half-life is how long it takes for the measured level to halve. The low end stands for rapid decline, the high end for slow decline. One may read the IC50 as the point on the concentration scale where inhibition reaches its midpoint. By inhibition is commonly meant the share of the control response that was lost under treatment. Read a low inhibition as little suppression. As usually defined, the bioavailability is dose-corrected exposure relative to a reference, in per cent. Read a high bioavailability as good availability. As a reminder, the Cmax is the peak of the concentration-time curve.

The target of series [1] is Voltage-gated inwardly rectifying potassium channel KCNH2 (Homo sapiens, UniProt Q12809). In words: (§1) Displacement of [35S]MK-0499 from hERG at 10 uM. To be noted: 10 µM. A general note: In a radioligand displacement assay an active substance lowers the binding of a labelled ligand.
The nature of series [2]: Plasma clearance in Sprague-Dawley rat at 1 mg/kg, iv or 3 mg/kg, po. It is filed as ADME, organism-based. The procedure, abridged:
(§2)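 Fasted male Sprague–Dawley rats received 1.0 mg/kg iv through a femoral vein cannula (n = 3) or 3.0 mg/kg po by gavage (n = 3). Serial blood was drawn at 5 min (iv only), 15 and 30 min, and 1, 2, 4, 6 and 8 h. Plasma was protein-precipitated with acetonitrile and analysed by LC–MS/MS.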

In series [3] the test system is Rattus norvegicus. In words: (§3) Oral bioavailability in Sprague-Dawley rat at 3 mg/kg. To be noted: in vivo. In kind it is ADME, organism-based. The procedure, abridged: as §2
Series [4] can be described thus: (§4) Half life in Sprague-Dawley rat at 1 mg/kg, iv or 3 mg/kg, po. It is filed as ADME, organism-based. The conditions noted are these: Sprague-Dawley, in vivo. A digest of the protocol:
as §2

For series [5], the target named is Sodium channel protein type 9 subunit alpha (Homo sapiens, UniProt Q15858). The experiment in a line: Inhibition of human sodium channel Nav1.7 by FRET assay. The procedure, abridged: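 hNav1.7 block was measured in a functional membrane-potential assay read out as FRET between two membrane-associated dyes.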
For series [6], the system named is Rattus norvegicus. The series is described as §4. In kind it is ADME, organism-based. The conditions noted are these: in vivo. The procedure, abridged:
as §2

For series [7], the target named is hERG (KCNH2) (Homo sapiens, UniProt Q12809). The series is described as §1. The conditions noted are these: probe [35S]MK-0499.
The test system of series [8] is Rattus norvegicus. The experiment in a line: Reversal of allodynia in rat at 10 mg/kg, po after 4 hrs. In kind it is functional.
The subject of series [9] is Rattus norvegicus. In words: Reversal of allodynia in rat at 10 mg/kg, po after 2 hrs. It is filed as functional.
The nature of series [10]: as §3. It is filed as ADME, organism-based. The conditions noted are these: Sprague-Dawley, in vivo. The procedure, abridged: as §2
The nature of series [11]: Cmax in Sprague-Dawley rat at 1 mg/kg, iv or 3 mg/kg, po. The conditions noted are these: in vivo. In kind it is ADME, organism-based. The procedure, abridged:
as §2

Where only a bound is given, the exact number is not on record here.

hERG (KCNH2), sequence (Q12809 whole entry): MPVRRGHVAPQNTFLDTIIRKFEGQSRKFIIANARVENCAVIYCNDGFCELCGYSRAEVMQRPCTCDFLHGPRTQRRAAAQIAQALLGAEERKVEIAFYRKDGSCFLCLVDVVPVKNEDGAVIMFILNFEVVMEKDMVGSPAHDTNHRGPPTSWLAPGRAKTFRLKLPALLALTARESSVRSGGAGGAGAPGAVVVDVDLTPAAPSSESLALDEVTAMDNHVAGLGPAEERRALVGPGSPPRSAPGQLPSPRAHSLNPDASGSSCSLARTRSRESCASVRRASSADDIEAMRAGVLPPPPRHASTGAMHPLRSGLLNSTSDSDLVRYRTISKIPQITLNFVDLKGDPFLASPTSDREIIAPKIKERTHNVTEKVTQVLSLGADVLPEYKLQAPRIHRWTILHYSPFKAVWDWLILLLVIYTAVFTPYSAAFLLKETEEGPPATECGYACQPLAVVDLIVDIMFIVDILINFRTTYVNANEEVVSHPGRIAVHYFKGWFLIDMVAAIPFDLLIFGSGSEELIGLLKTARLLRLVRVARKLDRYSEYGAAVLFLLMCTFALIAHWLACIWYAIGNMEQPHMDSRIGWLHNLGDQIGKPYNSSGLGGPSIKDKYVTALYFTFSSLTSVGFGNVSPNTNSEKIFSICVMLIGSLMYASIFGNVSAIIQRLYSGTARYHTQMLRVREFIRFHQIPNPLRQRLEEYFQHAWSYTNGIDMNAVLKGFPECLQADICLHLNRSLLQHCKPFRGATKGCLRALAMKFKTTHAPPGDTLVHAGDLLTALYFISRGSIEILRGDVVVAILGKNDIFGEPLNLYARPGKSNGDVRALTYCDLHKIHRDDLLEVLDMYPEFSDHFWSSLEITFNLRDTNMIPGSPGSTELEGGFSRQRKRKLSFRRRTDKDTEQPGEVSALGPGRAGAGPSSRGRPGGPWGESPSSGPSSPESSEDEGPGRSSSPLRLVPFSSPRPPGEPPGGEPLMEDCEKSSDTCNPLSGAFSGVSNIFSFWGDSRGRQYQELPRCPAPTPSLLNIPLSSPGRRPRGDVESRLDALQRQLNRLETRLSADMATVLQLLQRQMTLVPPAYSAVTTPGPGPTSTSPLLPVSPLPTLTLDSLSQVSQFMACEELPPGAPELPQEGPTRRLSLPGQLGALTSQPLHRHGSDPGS
Sodium channel protein type 9 subunit alpha, sequence (Q15858 whole entry): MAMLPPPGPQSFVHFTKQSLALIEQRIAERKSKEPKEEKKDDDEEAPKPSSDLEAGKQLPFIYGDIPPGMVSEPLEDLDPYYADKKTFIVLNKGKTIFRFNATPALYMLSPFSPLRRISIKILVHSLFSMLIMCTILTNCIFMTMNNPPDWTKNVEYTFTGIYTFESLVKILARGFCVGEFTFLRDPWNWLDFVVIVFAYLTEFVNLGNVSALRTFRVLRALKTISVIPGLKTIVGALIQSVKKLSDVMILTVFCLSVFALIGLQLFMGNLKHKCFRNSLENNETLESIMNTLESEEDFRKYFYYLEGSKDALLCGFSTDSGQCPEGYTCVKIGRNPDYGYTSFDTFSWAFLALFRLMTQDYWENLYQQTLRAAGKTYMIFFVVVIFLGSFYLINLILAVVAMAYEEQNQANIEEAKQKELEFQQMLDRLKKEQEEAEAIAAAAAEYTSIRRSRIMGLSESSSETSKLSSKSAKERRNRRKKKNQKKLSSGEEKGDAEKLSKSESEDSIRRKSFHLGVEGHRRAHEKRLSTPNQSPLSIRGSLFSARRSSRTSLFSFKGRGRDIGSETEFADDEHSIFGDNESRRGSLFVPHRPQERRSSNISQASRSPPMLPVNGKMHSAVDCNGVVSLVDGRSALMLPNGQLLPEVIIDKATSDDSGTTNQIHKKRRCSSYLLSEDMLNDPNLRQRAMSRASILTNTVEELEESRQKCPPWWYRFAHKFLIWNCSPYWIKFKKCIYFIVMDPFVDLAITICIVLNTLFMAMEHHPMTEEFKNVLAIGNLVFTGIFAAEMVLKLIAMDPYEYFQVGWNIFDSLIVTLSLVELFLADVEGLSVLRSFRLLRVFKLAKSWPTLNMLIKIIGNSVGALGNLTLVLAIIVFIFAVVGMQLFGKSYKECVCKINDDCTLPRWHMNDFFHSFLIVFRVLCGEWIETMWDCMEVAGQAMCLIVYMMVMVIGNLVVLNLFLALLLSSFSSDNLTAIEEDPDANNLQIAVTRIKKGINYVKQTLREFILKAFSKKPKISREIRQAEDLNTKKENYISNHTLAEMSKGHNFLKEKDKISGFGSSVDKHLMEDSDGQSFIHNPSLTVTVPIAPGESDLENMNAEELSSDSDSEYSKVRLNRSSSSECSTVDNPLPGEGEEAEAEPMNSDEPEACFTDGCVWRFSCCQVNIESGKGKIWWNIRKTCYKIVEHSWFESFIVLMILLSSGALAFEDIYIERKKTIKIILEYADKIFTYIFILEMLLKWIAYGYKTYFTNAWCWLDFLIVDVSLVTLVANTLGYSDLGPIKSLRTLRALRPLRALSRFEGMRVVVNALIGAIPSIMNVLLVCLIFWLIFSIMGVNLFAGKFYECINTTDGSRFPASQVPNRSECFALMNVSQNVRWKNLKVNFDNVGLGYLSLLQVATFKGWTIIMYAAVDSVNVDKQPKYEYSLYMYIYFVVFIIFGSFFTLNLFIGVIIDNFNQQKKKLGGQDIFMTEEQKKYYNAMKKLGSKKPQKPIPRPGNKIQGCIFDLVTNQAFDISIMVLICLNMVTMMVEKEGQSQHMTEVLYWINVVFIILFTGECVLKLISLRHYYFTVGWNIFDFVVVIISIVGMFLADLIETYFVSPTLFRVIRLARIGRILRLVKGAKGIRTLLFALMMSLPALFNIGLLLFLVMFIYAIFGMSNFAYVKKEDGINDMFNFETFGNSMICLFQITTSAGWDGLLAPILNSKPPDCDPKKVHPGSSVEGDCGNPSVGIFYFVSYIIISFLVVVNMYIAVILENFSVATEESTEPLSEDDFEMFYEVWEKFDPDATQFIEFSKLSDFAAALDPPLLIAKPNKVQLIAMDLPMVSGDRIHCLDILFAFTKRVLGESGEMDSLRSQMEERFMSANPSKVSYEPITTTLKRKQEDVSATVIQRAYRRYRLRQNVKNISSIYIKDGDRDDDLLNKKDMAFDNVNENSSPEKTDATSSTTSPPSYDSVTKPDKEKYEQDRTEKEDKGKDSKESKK
Voltage-gated inwardly rectifying potassium channel KCNH2, sequence (Q12809 whole entry): as the sequence (Q12809 whole entry) above

As for `CC(C)N1C(=O)C(NC(=O)[C@@H](Cc2ccccc2OC(F)(F)F)NC(=O)OC(C)(C)C)CCc2cccnc21` (stereo in doubt; 25), in series [1], the Inhibition is 18%. For the same compound, the clearance in series [2] stood at 24 mL/min/kg. For the same compound, the F in series [3] is given as 27%. The compound also had a half-life in series [4] of 1.4 h. The midpoint of inhibition in series [5], the IC50, lay at 79 nM.

`CC(C)N1C(=O)C(NC(=O)[C@@H](Cc2ccccc2OC(F)(F)F)NC(=O)OC(C)(C)C)CCc2cccnc21` (stereo in doubt; 24) showed an Inhibition in series [1] of 7%. The compound further registered a F in series [3] of 4%. This compound also yielded a t1/2 in series [6] of 1.9 h. In series [5], this compound gave an IC50 of 80 nM.

Take `CC(C)N1C(=O)[C@H](NC(=O)[C@@H](Cc2c(Cl)cccc2Cl)NC(=O)c2ccc(F)cc2C(F)(F)F)CCc2cc(Cl)ccc21`: in series [7], at 10 µM the inhibition was 20%. Moreover, the Activity in series [8] is listed as 9%; in series [9], 14%. The clearance in series [2] came out at 12 mL/min/kg. In addition, in series [10], the bioavailability was 70%. This compound also gave a half-life in series [4] of 2.9 h. The compound also showed an IC50 in [5] of 107 nM. Moreover, the highest level in [11] (Cmax) was 1470 nM.

For the compound `CC(C)N1C(=O)[C@H](NC(=O)[C@@H](Cc2ccccc2OC(F)(F)F)NC(=O)c2ccc(C(F)(F)F)cc2)CCc2ccccc21`, the inhibition at 10 µM in [7] was determined as 43%. Further, the half-maximal inhibitory concentration (IC50) in [5] was found to be 175 nM.

`CC(C)N1C(=O)[C@H](NC(=O)[C@@H](Cc2ccc(F)cc2F)NC(=O)c2ccc(F)cc2C(F)(F)F)CCc2cc(Cl)ccc21` had a 50% inhibitory concentration (IC50) in series [5] of over 1000 nM.

In series [7], `CC(C)N1C(=O)[C@H](NC(=O)[C@@H](Cc2ccccc2OC(F)(F)F)NC(=O)c2ccc(F)cc2)CCc2ccccc21` came in with an inhibition at 10 µM of 26%. In addition, in series [2], the clearance was 66 mL/min/kg. Moreover, the bioavailability in [10] came out at 50%. Moreover, in series [4], the half-life is 2.1 h. In addition, the IC50 in [5] was found to be 94 nM. The compound further registered a peak concentration (Cmax) in [11] of 240 nM.

`CC(C)N1C(=O)[C@H](NC(=O)[C@@H](Cc2ccccc2OC(F)(F)F)NC(=O)c2ccc(F)cc2C(F)(F)F)CCc2ccccc21` gave an inhibition at 10 µM in series [7] of 31%. This compound gave a clearance in [2] of 51 mL/min/kg. The bioavailability in [10] stood at 86%. Moreover, the half-life in [4] was 2.6 h. Besides, the IC50 in series [5] turned out to be 128 nM. In addition, the concentration in series [11] peaked (Cmax) at 430 nM.

`CC(C)N1C(=O)[C@H](NC(=O)[C@@H](Cc2cccc(F)c2F)NC(=O)c2ccc(F)cc2C(F)(F)F)CCc2cc(Cl)ccc21` displayed an inhibition at 10 µM in series [7] of 3%. In addition, the midpoint of inhibition in series [5], the IC50, lay at 146 nM.

`CC(C)N1C(=O)[C@H](NC(=O)[C@@H](Cc2ccccc2OC(F)(F)F)NC(=O)OC(C)(C)C)CCc2ccccc21` had an inhibition at 10 µM in series [7] of 17%.

`CC(C)N1C(=O)[C@H](NC(=O)[C@@H](Cc2ccccc2OC(F)(F)F)NC(=O)c2cncnc2)CCc2ccccc21` returned an IC50 in series [5] of over 1000 nM.

`CC(C)N1C(=O)[C@H](NC(=O)[C@@H](Cc2ccccc2OC(F)(F)F)NC(=O)c2ccncc2)CCc2ccccc21` came in with an inhibition at 10 µM in series [7] of 44%. It took 453 nM to reach half-maximal inhibition in series [5] (IC50).

`CC(C)N1C(=O)[C@H](NC(=O)[C@@H](Cc2ccccc2OC(F)(F)F)NC(=O)C(F)(F)F)CCc2ccccc21`: the inhibition at 10 µM in series [7] was determined as 40%. In series [5], this compound had an IC50 of 868 nM.

`CC(C)N1C(=O)[C@H](NC(=O)[C@@H](Cc2ccccc2OC(F)(F)F)NC(=O)c2ccccc2C(F)(F)F)CCc2ccccc21` showed an inhibition at 10 µM in [7] of 0%. This compound also showed an IC50 in series [5] of 98 nM.

On to `CC(=O)N[C@H](Cc1ccccc1OC(F)(F)F)C(=O)N[C@@H]1CCc2ccccc2N(C(C)C)C1=O`, for which testing at 10 µM in series [7] gave an inhibition of 9%. This compound also yielded a 50% inhibitory concentration (IC50) in series [5] of over 1000 nM.

Turning to `CC(C)N1C(=O)[C@H](NC(=O)[C@@H](Cc2ccccc2OC(F)(F)F)NC(=O)c2ncccn2)CCc2ccccc21`, in series [7], testing at 10 µM gave an inhibition of 15%. This compound yielded an IC50 in series [5] of over 1000 nM.

Compound `CC(C)N1C(=O)[C@H](NC(=O)[C@@H](Cc2c(F)cccc2F)NC(=O)c2ccc(F)cc2C(F)(F)F)CCc2cc(Cl)ccc21` came in with an inhibition at 10 µM in series [7] of 7%. For the same compound, the results for the Activity in [8] and in [9] were 35% and 18%, respectively. In series [2], this compound yielded a clearance of 19 mL/min/kg. The compound further came in with a bioavailability in series [10] of 68%. In addition, in series [4], the half-life was 2 h. The compound also showed an IC50 in [5] of 290 nM. Further, in series [11], the Cmax is 740 nM.

In series [7], `CC(C)N1C(=O)[C@H](NC(=O)[C@@H](Cc2cc(F)ccc2F)NC(=O)c2ccc(F)cc2C(F)(F)F)CCc2cc(Cl)ccc21` gave an inhibition at 10 µM of 10%. Also, the Activity in series [8] was determined as 61%; in series [9], 55%. For the same compound, in [2], the clearance was 32 mL/min/kg. In series [10], this compound registered a bioavailability of 42%. Further, the half-life in series [4] is 2.2 h. In series [5], this compound gave an IC50 of 232 nM. For the same compound, the maximum concentration (Cmax) in series [11] is 260 nM.

`CC(C)N1C(=O)[C@H](NC(=O)[C@@H](Cc2ccccc2OC(F)(F)F)NC(=O)c2ccccc2)CCc2ccccc21`: testing at 10 µM in [7] gave an inhibition of 83%. This compound also registered a clearance in series [2] of 43 mL/min/kg. In series [10], this compound showed a bioavailability of 18%. The compound also gave a half-life in series [4] of 1.5 h. In addition, the midpoint of inhibition in series [5], the IC50, lay at 22 nM. The compound further registered a Cmax in series [11] of 150 nM.

Regarding `CC(C)N1C(=O)[C@H](NC(=O)[C@@H](Cc2ccccc2OC(F)(F)F)NC(=O)OC(C)(C)C)COc2ccccc21`, the inhibition at 10 µM in series [7] was 17%. For the same compound, in series [2], the clearance was 40 mL/min/kg. In addition, the bioavailability in [10] worked out at 25%. The compound also gave a half-life in [4] of 2 h. The compound further had an IC50 in [5] of 44 nM.

`CC(C)N1C(=O)[C@H](NC(=O)[C@@H](Cc2ccccc2F)NC(=O)c2ccc(F)cc2C(F)(F)F)CCc2cc(Cl)ccc21` came in with an inhibition at 10 µM in series [7] of 32%. Moreover, the Activity in series [8] is given as 28%; in series [9], 56%. Besides, the clearance in [2] is 44 mL/min/kg. Also, the bioavailability in series [10] was 90%. In addition, in series [4], the half-life was 2.8 h. In addition, half-maximal inhibition in [5] (IC50) required 30 nM. In [11], the peak level (Cmax) was 330 nM.

Turning to `CC(C)N1C(=O)[C@H](NC(=O)[C@@H](Cc2ccccc2OC(F)(F)F)NC(=O)OC(C)(C)C)CCc2cc(Cl)ccc21`, 10 µM produced 32% inhibition in [7]. The clearance in [2] turned out to be 13 mL/min/kg. The same compound yielded a bioavailability in series [10] of 31%. Further, the half-life in series [4] was 3 h. The compound also returned a half-maximal inhibitory concentration (IC50) in [5] of 108 nM.

`CC(C)N1C(=O)[C@H](NC(=O)[C@@H](Cc2ccccc2OC(F)(F)F)NC(=O)C(C)(C(F)(F)F)C(F)(F)F)CCc2ccccc21` registered an inhibition at 10 µM in series [7] of 10%. In addition, the clearance in [2] was 23 mL/min/kg. In addition, the bioavailability in series [10] is 42%. The same compound showed a half-life in series [4] of 2.5 h. For the same compound, in [5], the IC50 stood at 203 nM. Moreover, the Cmax in series [11] is 330 nM.

As to `CC(C)N1C(=O)[C@H](NC(=O)[C@@H](Cc2ccccc2OC(F)(F)F)NC(=O)c2ccccn2)CCc2ccccc21`, testing at 10 µM in series [7] gave an inhibition of 61%. In [2], this compound gave a clearance of 43 mL/min/kg. The compound further came in with a bioavailability in series [10] of 60%. In addition, the half-life in series [4] was 1.2 h. The compound further returned a concentration for half-maximal inhibition (IC50) in series [5] of 177 nM. In [11], this compound came in with a Cmax of 550 nM.

As to `CC(C)N1C(=O)[C@H](NC(=O)[C@@H](Cc2ccccc2OC(F)(F)F)NC(=O)C(C)(C)C)CCc2ccccc21`, in series [7], testing at 10 µM gave an inhibition of 18%. For the same compound, the clearance in [2] amounted to 31 mL/min/kg. Moreover, the bioavailability in [10] is 16%. The half-life in series [4] was 1.8 h. This compound also gave an IC50 in series [5] of 131 nM. Besides, the Cmax in [11] turned out to be 140 nM.

Turning to `CC(C)N1C(=O)[C@H](NC(=O)[C@@H](Cc2ccccc2OC(F)(F)F)NC(=O)c2ccc(F)cc2C(F)(F)F)CCc2cc(Cl)ccc21`, in series [7], the inhibition at 10 µM is 7%. Moreover, the clearance in [2] worked out at 29 mL/min/kg. The compound also displayed a bioavailability in series [10] of 65%. In addition, the half-life in series [4] is 2.6 h. Moreover, the IC50 in series [5] stood at 169 nM. The compound further showed a Cmax in [11] of 520 nM.
